The source of these data is ChEMBL document CHEMBL1133729, “Design, synthesis, and structure-activity relationships of phthalimide-phenylpiperazines: a novel series of potent and selective alpha(1)(a)-adrenergic receptor antagonists” (J Med Chem, 2000).

The structures appear in SMILES notation.

The species entered for data set [1] is Rattus norvegicus. Description: Antagonist dissociation equilibrium constant was tested against rat prosta contraction. It is filed as functional. The method, boiled down:
(§1)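 Isolated Long Evans male rat (275 ± 25 g) abdominal aortic strips (3-4 mm wide) or prostate strips (8-10 mm x 1-2 mm), 2 g resting tension, modified Krebs at 37 °C, 95% O2/5% CO2, pH 7.4, 60 min equilibration; isometric tension.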

Data set [2] in a line: Ratio of rat aorta KB to rat prostate KB. It is filed as functional. The method, boiled down:
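Long Evans male rats (275 ± 25 g); aortic and prostate strips at 2 g resting tension in modified Krebs, 37 °C, 95% O2/5% CO2, pH 7.4, isometric recording. Cumulative NE curves (0.001–100 μM), repeated after 5 min with one of three antagonist concentrations. KB = [B]/(CR − 1) from EC50 shifts; value is aorta KB divided by prostate KB.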

The species named for data set [3] is Rattus norvegicus. Description: Antagonist dissociation equilibrium constant was tested against rat aorta contraction. The class given is functional. The method, boiled down:
as §1

Data set [4] addresses Histamine H1 receptor (Cavia porcellus) (UniProt P31389). Description: Compound at 1 uM was tested for the inhibition of radioligand [3H]pyrilamine binding to peripheral histamine H1 receptor in guinea pig lung.
The species entered for data set [5] is Rattus norvegicus. Description: Displacement of [3H]-idazoxan from imidazoline receptor I-2 of rat cerebral cortex. It is filed as tissue-based. The settings on record: concentration not given here. The method, boiled down: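 Rat cerebral cortex membranes; [3H]idazoxan at 25 °C for 30 min in 50 mM Tris-HCl, 150 mM NaCl, 5 mM EDTA, pH 7.4; nonspecific binding with 1 μM idazoxan. Filtered, washed three to four times, scintillation counted; duplicate determinations.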

Data set [6] deals with phenylalkylamine-sensitive L-type Ca2+ channel (Rattus norvegicus, UniProt P22002+P27732+Q02485). Description: Inhibition of [3H]nitrendipine binding to phenylalkylamine-sensitive [Ca2+] L-type channels in rat cerebral cortex at 1 uM. The class given is tissue-based. To be noted: probe [3H]nitrendipine.
The target in data set [7] is Dihydropyridine-sensitive L-type Ca2+ channel (Rattus norvegicus, UniProt P22002+P27732+Q02485). Description: Inhibition of [3H]nitrendipine binding to Dihydropyridine-sensitive L-type [Ca2+] channel in rat cerebral cortex at 1 uM. The settings on record: probe [3H]nitrendipine. It is filed as tissue-based. The method in brief: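 Rat cerebral cortex membranes as source of dihydropyridine-sensitive L-type Ca2+ channels; [3H]nitrendipine, 25 °C for 90 min, pH 7.4 Tris-HCl/NaCl/EDTA; 1 μM nifedipine for nonspecific binding. Percent inhibition at the single compound concentration given in each line; filtration, scintillation counting.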

In data set [8] the target is T1, 5-hydroxytryptamine receptor 1A (Homo sapiens, UniProt P08908). Description: Binding affinity towards recombinant human Compound at 1 uM was tested for the inhibition of radioligand [3H]8-OH-DPAT binding to recombinant human 5-hydroxytryptamine 1A receptor was determined using [3H]8-OH-DPAT as radioligand. The method, boiled down:
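Recombinant human 5-HT1A receptor expressed in CHO cell membranes. [3H]8-OH-DPAT binding for 60 min at 25 °C in Tris/NaCl/EDTA buffer, pH 7.4. Nonspecific binding defined with 10 μM metergoline. Percent inhibition measured at 1 μM test compound in duplicate; filtration and scintillation counting.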

For data set [9], the target named is T2, D(2) dopamine receptor (Homo sapiens, UniProt P14416). Description: Binding affinity towards recombinant human Dopamine receptor D2S was determined using [3H]spiperone as radioligand. The method in brief:
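Recombinant human D2S in CHO cell membranes; [3H]spiperone incubated 120 min at 37 °C, buffer 50 mM Tris-HCl, 150 mM NaCl, 5 mM EDTA, pH 7.4; nonspecific with 10 μM haloperidol. Filtered, counted by scintillation. Ki via Cheng–Prusoff from fitted IC50, mean ± SEM of three experiments.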

The target of data set [10] is T2, D(2) dopamine receptor. Description: Binding affinity towards recombinant human Dopamine receptor D2L was determined using [3H]spiperone as radioligand. The method, boiled down: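 CHO-expressed human D2L membranes; [3H]spiperone, 25 °C for 120 min, pH 7.4 Tris-HCl/NaCl/EDTA buffer; haloperidol (10 μM) for nonspecific binding. Filtration, scintillation counting. IC50 by nonlinear least squares fitting; Ki by Cheng–Prusoff; mean ± SEM, three independent experiments.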

The next data set concerns the target D(3) dopamine receptor (Homo sapiens, UniProt P35462). Description: Binding affinity towards recombinant human Dopamine receptor D3 was determined using [3H]spiperone as radioligand.
Data set [11] addresses Alpha-2B adrenergic receptor (Rattus norvegicus, UniProt P19328). Description: Binding affinity towards rat alpha-2B adrenergic receptor was determined using [3H]yohimbine as radioligand. The method in brief: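 Membranes from rat kidney cortex; [3H]yohimbine binding at 25 °C for 30 min in 50 mM Tris-HCl, 150 mM NaCl, 5 mM EDTA, pH 7.4. Nonspecific binding defined with 10 μM phentolamine. Filtration, washes, scintillation counting. IC50 from nonlinear regression, Ki by Cheng–Prusoff, mean ± SEM of three independent experiments.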

In data set [12] the target is 5-hydroxytryptamine receptor 7 (Homo sapiens, UniProt P34969). Description: Binding affinity towards recombinant human 5-hydroxytryptamine 7 receptor was determined using [3H]LSD as radioligand. The method in brief:
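Membranes were from CHO cells expressing recombinant human 5-HT7. [3H]LSD binding was run for 120 min at 37 °C in 50 mM Tris-HCl, 150 mM NaCl, 5 mM EDTA, pH 7.4, with nonspecific binding set by 5 μM 5-HT. Filtration and scintillation counting followed. Ki came from IC50 by Cheng–Prusoff, mean ± SEM of three experiments.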

Another data set has as its target Histamine H1 receptor (Cavia porcellus, UniProt P31389). Description: Binding affinity towards histamine H1 receptor was determined in guinea pig brain using [3H]pyrilamine as radioligand. The method, boiled down:
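Guinea pig brain membranes as source of central H1 receptors; [3H]pyrilamine, 25 °C for 60 min in 50 mM Tris-HCl, 150 mM NaCl, 5 mM EDTA, pH 7.4; nonspecific binding with 1 μM pyrilamine. Filtration, scintillation counting. Ki by Cheng–Prusoff from fitted IC50, mean ± SEM of three experiments.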

The target in data set [13] is Serotonin 1 (5-HT1) receptor (Rattus norvegicus, UniProt P28564+P30940+P19327+P28565). Description: Binding affinity towards central 5-hydroxytryptamine 1 receptor was determined in rat cerebral cortex using [3H]5-HT as radioligand. It is filed as tissue-based. The method, boiled down:
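Rat cerebral cortex membranes incubated with [3H]5-HT for 10 min at 37 °C in 50 mM Tris-HCl, 150 mM NaCl, 5 mM EDTA, pH 7.4. Nonspecific binding defined with 10 μM 5-HT. Filtration, then liquid scintillation counting. Ki derived from IC50 by Cheng–Prusoff; mean of three independent experiments.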

Data set [14] concerns the target T1, 5-hydroxytryptamine receptor 1A. Description: Binding affinity towards recombinant human 5-hydroxytryptamine 1A receptor was determined using [3H]8-OH-DPAT as radioligand. The method, boiled down:
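Human 5-HT1A receptor expressed in CHO cells, membranes used. [3H]8-OH-DPAT, 60 min at 25 °C in Tris-HCl/NaCl/EDTA buffer, pH 7.4. Metergoline (10 μM) gave nonspecific binding. Filtered, scintillation counted. Ki from IC50 (nonlinear regression) by Cheng–Prusoff, mean ± SEM of three independent experiments.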

Data set [15] deals with Alpha-1D/Alpha-1A adrenergic receptor (Homo sapiens). Description: Ratio of binding affinity towards Alpha1d to Alpha-1A.

In general, pKB refers to the KB on a negative log10 scale, so that one unit is a factor of ten. Higher therefore signals a low KB. The term inhibition denotes the change of the read-out against control, counted positive when it falls. A higher inhibition goes with a response far below the control. Usually Ki stands for a dissociation constant, usually derived from enzyme kinetics or from competition with a known ligand.

T2 sequence (P14416 whole entry): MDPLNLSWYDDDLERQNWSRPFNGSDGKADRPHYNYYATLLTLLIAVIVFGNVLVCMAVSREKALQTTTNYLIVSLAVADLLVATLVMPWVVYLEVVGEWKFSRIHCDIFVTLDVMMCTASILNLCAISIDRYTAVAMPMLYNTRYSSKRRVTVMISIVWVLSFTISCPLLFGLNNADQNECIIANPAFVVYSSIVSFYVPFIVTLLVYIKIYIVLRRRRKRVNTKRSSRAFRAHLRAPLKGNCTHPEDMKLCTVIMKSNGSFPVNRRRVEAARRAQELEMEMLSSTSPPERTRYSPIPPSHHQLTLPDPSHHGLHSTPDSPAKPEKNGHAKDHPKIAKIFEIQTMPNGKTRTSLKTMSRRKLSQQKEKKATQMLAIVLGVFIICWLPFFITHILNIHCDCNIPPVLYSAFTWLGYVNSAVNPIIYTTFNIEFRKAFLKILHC
Sequence of Histamine H1 receptor (Cavia porcellus) (P31389 whole entry): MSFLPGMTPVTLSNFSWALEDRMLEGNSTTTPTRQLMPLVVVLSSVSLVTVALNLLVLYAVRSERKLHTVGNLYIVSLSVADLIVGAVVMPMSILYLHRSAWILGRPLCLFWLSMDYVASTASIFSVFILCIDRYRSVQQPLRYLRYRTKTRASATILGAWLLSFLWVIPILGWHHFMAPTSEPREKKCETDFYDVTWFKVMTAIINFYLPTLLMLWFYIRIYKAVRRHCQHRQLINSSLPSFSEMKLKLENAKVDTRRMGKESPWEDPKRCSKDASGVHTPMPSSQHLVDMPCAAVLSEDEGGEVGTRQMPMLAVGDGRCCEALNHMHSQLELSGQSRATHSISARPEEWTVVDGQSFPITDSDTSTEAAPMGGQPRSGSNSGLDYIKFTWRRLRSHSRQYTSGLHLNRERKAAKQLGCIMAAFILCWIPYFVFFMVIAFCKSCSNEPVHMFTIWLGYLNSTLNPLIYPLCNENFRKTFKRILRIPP
Sequence of D(3) dopamine receptor (P35462 whole entry): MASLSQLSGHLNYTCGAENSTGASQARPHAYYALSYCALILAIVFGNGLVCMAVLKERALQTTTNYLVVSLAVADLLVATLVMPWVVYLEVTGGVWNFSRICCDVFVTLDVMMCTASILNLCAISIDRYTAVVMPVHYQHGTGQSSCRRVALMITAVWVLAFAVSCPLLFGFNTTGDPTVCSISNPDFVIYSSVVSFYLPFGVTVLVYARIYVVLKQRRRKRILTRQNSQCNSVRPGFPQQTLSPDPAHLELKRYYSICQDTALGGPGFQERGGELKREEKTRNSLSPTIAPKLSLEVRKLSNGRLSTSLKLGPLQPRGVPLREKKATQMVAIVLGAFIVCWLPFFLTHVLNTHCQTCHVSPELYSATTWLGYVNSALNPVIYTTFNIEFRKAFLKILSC
Sequence of 5-hydroxytryptamine receptor 7 (P34969 whole entry): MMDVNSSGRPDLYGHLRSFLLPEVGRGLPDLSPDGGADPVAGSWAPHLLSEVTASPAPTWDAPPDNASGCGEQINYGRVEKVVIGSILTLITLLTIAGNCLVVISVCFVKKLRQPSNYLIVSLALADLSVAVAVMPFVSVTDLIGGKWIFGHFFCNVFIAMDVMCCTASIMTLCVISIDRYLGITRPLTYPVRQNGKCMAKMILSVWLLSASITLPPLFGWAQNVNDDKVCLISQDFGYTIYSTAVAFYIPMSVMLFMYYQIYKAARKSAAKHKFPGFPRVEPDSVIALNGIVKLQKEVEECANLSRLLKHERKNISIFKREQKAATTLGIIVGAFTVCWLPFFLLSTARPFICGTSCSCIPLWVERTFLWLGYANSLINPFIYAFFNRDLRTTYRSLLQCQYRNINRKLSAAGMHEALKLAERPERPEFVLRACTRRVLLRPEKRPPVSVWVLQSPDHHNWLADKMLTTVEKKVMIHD
T1 sequence (P08908 whole entry): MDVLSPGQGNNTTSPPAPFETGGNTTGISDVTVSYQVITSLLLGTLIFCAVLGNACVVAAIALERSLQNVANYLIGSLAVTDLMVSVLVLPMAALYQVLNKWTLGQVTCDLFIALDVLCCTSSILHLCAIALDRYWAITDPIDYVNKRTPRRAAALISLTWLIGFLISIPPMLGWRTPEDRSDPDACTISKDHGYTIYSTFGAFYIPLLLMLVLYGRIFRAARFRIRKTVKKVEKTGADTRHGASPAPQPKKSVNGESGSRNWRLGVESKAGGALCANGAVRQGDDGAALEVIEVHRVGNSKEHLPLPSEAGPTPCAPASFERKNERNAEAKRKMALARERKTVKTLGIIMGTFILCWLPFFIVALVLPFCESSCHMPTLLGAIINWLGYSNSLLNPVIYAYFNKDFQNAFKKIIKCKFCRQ
Sequence of Alpha-2B adrenergic receptor (P19328 whole entry): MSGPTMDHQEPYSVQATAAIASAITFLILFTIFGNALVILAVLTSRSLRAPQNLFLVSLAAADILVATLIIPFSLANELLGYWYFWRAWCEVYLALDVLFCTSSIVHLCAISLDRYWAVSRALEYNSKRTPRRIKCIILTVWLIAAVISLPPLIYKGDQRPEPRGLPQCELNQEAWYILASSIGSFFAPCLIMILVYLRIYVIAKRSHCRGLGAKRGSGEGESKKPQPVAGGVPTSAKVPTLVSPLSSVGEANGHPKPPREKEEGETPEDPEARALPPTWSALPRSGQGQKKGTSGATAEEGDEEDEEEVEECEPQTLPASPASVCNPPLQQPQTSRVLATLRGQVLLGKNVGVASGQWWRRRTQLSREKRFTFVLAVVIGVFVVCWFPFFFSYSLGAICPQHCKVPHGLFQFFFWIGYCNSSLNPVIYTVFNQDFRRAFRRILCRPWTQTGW
Sequence of Histamine H1 receptor (P31389 whole entry): as the sequence (P31389 whole entry) above

`Cc1ccc(N2C(=O)c3ccc(C(=O)NC[C@H](O)CN4CCN(c5ccccc5OC(C)C)CC4)cc3C2=O)cc1`: the pKB is 6.78 in the data set filed under Rattus norvegicus [1] and 5.9 in the data set filed under Rattus norvegicus [3]. The Ratio in data set [2] came to 7.6.
As for `CC(C)Oc1ccccc1N1CCN(CCCNC(=O)c2ccc3c(c2)C(=O)N(c2cccc(F)c2)C3=O)CC1`, the inhibition was found to be 75% in data set [4] and 66% in the data set filed under Rattus norvegicus [5]. Further, the inhibition at 1 µM turned out to be 72% in data set [6] and 76% in data set [7].
As for `CC(C)Oc1ccccc1N1CCN(C[C@@H](O)CNC(=O)c2ccc3c(c2)C(=O)N(c2cccc(F)c2)C3=O)CC1`, the pKB in the data set listed under Rattus norvegicus [1] stood at 7.81; in the data set filed under Rattus norvegicus [3], 6.47. The Ratio in data set [2] is listed as 22.6. In [4], this compound came in with an inhibition of 69%. For the same compound, the inhibition at 1 µM was found to be 81% in data set [6] and 67% in [7].
Take `CCOc1ccccc1OCCN[C@H](C)Cc1ccc(OC)c(S(N)(=O)=O)c1` [TAMSULOSIN]: the pKB turned out to be 9.33 in the data set listed under Rattus norvegicus [1] and 10.76 in the data set filed under Rattus norvegicus [3]. Moreover, the inhibition in data set [4] was 7%; in the data set listed under Rattus norvegicus [5] it was 64%. Also, the Ki is 0.79 nM in data set [8]; 78 nM at D(2) dopamine receptor [9]; 13 nM at D(2) dopamine receptor [10]; 0.28 nM at D(3) dopamine receptor; 80 nM in data set [11]; 84 nM in data set [12]. Moreover, the inhibition at 1 µM in data set [6] is 20%; in [7] it was 22%.
For `CC(C)Oc1ccccc1N1CCN(C[C@@H](O)CNC(=O)c2ccc3c(c2)C(=O)N(c2ccc(N(C)C)cc2)C3=O)CC1`, the results for the negative logarithm of the KB (pKB) in the data set listed under Rattus norvegicus [1] and in the data set filed under Rattus norvegicus [3] were 7.39 and 5.84, respectively. Besides, the Ratio in data set [2] is 35.2. Further, the Ki worked out at 38 nM on Histamine H1 receptor; 773 nM in data set [13]; 25 nM at D(2) dopamine receptor [9]; 15 nM in data set [14]; 23 nM on D(2) dopamine receptor [10]; 62 nM at D(3) dopamine receptor. In addition, the Ki in [11] was 169 nM; in data set [12] it was 10 nM. The inhibition at 1 µM in [6] was 57%.
Turning to `Cc1ccc(N2C(=O)c3ccc(C(=O)NCCCN4CCN(c5ccccc5OC(C)C)CC4)cc3C2=O)cc1`, the Ratio in data set [15] was found to be 231. In addition, the inhibition at 1 µM was determined as 69% in [6] and 53% in data set [7].
